# Assay results: ChEMBL document CHEMBL4513216, “Probing the Open Global Health Chemical Diversity Library for Multistage-Active Starting Points for Next-Generation Antimalarials” (ACS Infect Dis, 2020)
# Assay: Toxicity liver stage against HepG2, at 10uM
# Type: cell-based
# Parameters: test concentration 10 uM, cell line HepG2-A16-CD81EGFP
# Conditions: human, HepG2-A16-CD81EGFP cells; read-out: INHIBITION
# Procedure, shortened: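 Uninfected HepG2-A16-CD81EGFP cells, 3 × 10^3 per well, 1536-well, plated on prespotted compound at 10 μM final, parasite-free screening media added to match infected plates; puromycin 10 μM positive, DMSO 0.5% negative; run in parallel with 48 h PbLuc assay at 37 °C, 5% CO2; viability by CellTiter-Glo luminescence, normalized to controls.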
row,Structure (SMILES),cytotoxicity at 10 µM [%]
1,CC(=O)NCCNC(=O)c1cc(COc2ccccc2)[nH]n1,-1.32
2,Cc1nc(C)n(CC2CCCN2Cc2nc3ccccc3c(=O)[nH]2)n1 (centres undefined),-4.35
3,Cn1ccnc1CN1CCCN(C(=O)c2ccc3[nH]nnc3c2)CC1,-8.53
4,CCOC(=O)[C@]12CCCN(Cc3ccco3)C[C@H]1CN(CCN(C)C)C2,-17.9
5,Cc1c(C)n2c(SCC(=O)N3CCOCC3)nnc2[nH]c1=O,3.26
6,Cc1sc(Oc2ccccc2Cl)nc1C(=O)O,1.95
7,Cc1ccc(NC2CCN(C(=O)COc3cccc(F)c3)CC2)nn1,3.11
8,Cc1ccoc1C(=O)N1C[C@@H]2COC[C@]2(COCc2cccnc2)C1,5.95
9,CCN1CCN2CCCN(S(=O)(=O)c3ccc(S(C)(=O)=O)cc3)C2C1=O (centres undefined),5.36
10,Cc1cc(C)n(CC2CCCN2CC(=O)N(C)Cc2cnn(C)c2)n1 (centres undefined),-5.85
11,Cc1cc(CN2C[C@@H]3CN(C(=O)c4ccco4)CCO[C@@H]3C2)no1,-141
12,O=c1[nH]c(NCCCO)nc2c1C1(CCCC1)Cc1ccccc1-2,8.79
13,CC1COC2(CCN(C(=O)c3ncoc3C(C)C)CC2)O1 (centres undefined),1.15
14,CCC(CO)N(Cc1ccccc1C)Cc1ccccc1C(=O)O (centres undefined),-6.32
15,CCO[C@@H]1CC[C@H]2[C@H]1OCCN2C(=O)c1ccc(C)o1,-149
16,Cc1cc(CC(C)NC(=O)c2cccc(CC3CCNCC3)c2)[nH]n1 (centres undefined),11.1
17,O=C(NCc1nncn1C1CC1)c1ccccc1Oc1cccnc1,-4.97
18,O=C(Nc1cc(C2CCOCC2)[nH]n1)c1cscn1,-7.84
19,CO[C@H]1CCN(c2nnc(C)s2)C[C@@H]1Cc1cccc(C)c1,16.6
20,Cc1ccc(-c2n[nH]cc2CNCC2CCc3nnc(C)n3C2)cc1 (centres undefined),-8.35
21,Cc1nnc([C@@]23CCO[C@@H]2CCN(S(C)(=O)=O)C3)o1,9.16
22,COCc1nc2c(o1)CN(C(=O)NCc1ccccc1)C2,10.6

row,Structure (SMILES),cytotoxicity at 10 µM [%]
1,O=c1[nH]c2cc3c(cc2cc1CN1CCCC1c1ccccn1)OCO3 (centres undefined),-4.5
2,CN(Cc1cccc(O)c1)C(=O)c1ccc(CCC(C)(C)O)cc1,3.58
3,CCOc1ccccc1C(N)CC(C)C (centres undefined),-0.857
4,Cc1ccc(-c2nc(CN3CCOCS3(=O)=O)c(C)o2)cc1,-0.724
5,CC(C)NC(=O)C1CN(C(=O)N2CCCC2)CC12CCOCC2 (centres undefined),1.08
6,Cc1ccc(CN2CCC3(CC2)NC(=O)CC3c2ccccc2)s1 (centres undefined),-1.39
7,CC(C)c1noc(C(C)N2CCN(Cc3ccsc3)CC2)n1 (centres undefined),-6.85
8,COc1ccccc1NC(=O)c1cc2c([nH]c1=O)CCCC2=O,-4.14
9,O=C(COCC(F)(F)F)NC1CCCc2cc(OC(F)F)ccc21 (centres undefined),-5.36
10,CC1=C[C@@H](CN2CCN(C)CC2)[C@H](C(C)C)C[C@H]1Cc1nnc(C)o1,-0.39
11,CC(C)NC(=O)C1CN(C(=O)N(C)C)CC12CCOCC2 (centres undefined),-110
12,CC(OCC1CC1)C(=O)NCc1cccc(CN2CCN(C)CC2)c1 (centres undefined),0.193
13,CC(C)c1nc(CN(C)Cc2cnc(N3CCOCC3)nc2)no1,10.1
14,COCCN1CCN(C(=O)C[C@@H]2C[C@@H](C(C)C)[C@H](CC#N)C=C2C)CC1,0.788
15,CC(=O)N1CCN(CCOc2ccc(F)cc2)CC(C(N)=O)C1 (centres undefined),-38.9
16,CCS(=O)(=O)CCNC(=O)NCc1ccccc1-n1cccn1,4.87
17,O=C(O)CCNC(=O)C1(c2cccc(Br)c2)CCOCC1,6.92
18,OC(CN1CCCc2ccc(F)cc21)Cn1cccn1 (centres undefined),5.95
19,Cc1nccn1-c1cc(CNC(=O)CC2CCCO2)ccn1 (centres undefined),0.491
20,O=C(c1nn[nH]c1Nc1cccc(Cl)c1)N1CCSCC1,20.3
21,Cn1ccnc1CN1C[C@H]2CN(S(=O)(=O)c3ccccc3)CCN2C1=O,8.36
22,Cc1ccc(C2(O)CCN(Cc3nc(C)n4ccccc34)CC2)nc1,3.43

row,Structure (SMILES),cytotoxicity at 10 µM [%]
1,Cc1cc(OC(F)F)c(C(=O)N2CC[C@H](O)C2)s1,9.67
2,COc1cc(C(=O)NCC2CC2)nc2c(C)cc(F)cc12,7.52
3,CC(NC(=O)N1CCNC(=O)CC1)c1ccc(OC(F)F)cc1 (centres undefined),11.6
4,CC(C#N)CN(C)Cc1c(Cl)ccc2cccnc12 (centres undefined),-39
5,Cc1cccc(NC(=O)CNC(=O)c2ccccc2F)c1,-1.24
6,COc1nc2c(cc1C(=O)N1CCCOC(CN3CCCC3)C1)CCC2 (centres undefined),-48.8
7,O=C(Nc1cccnc1)NC1CCN(c2ccccc2OC(F)F)C1 (centres undefined),12.1
8,CN1CCC(N2CCOC[C@H]2c2nc(C(C)(C)C)c[nH]2)CC1,2.73
9,Cc1cnc(C(=O)N2CCCC(Cn3cc(C4CC4)nn3)C2)cn1 (centres undefined),-1.15
10,CC(Cn1cc(Br)cn1)C(=O)Nc1ccc(Br)cn1 (centres undefined),73.3
11,CSCC(=O)NC1CC(=O)N(CCc2ccccc2)C1 (centres undefined),-2.1
12,N#Cc1ccc(OCC(O)CN2CCC(c3ccn[nH]3)CC2)cc1 (centres undefined),-3.33
13,COc1ccc(Cc2c(O)nc(SC)n(-c3ccccc3)c2=O)cc1,1.76
14,CCN1CCN(C[C@@H]2CN(c3ncccc3F)C[C@@H]2CO)CC1,-6.45
15,CC1N(CC2CC2)C(=O)COC12CCN(C(=O)c1ccncc1)CC2 (centres undefined),-13.7
16,CCN1C(=O)[C@]2(CC[C@@H]3CN(S(=O)(=O)CC(C)C)C[C@@H]32)N=C1C,-78.2
17,CSCCC(CO)NC(=O)c1ccc2[nH]/c(=N\S(C)(=O)=O)sc2c1 (centres undefined),-6.96
18,Cc1cnc2c(S(=O)(=O)NCC3CC3)cccc2c1,-2.87
19,CN(CC(F)(F)F)C(=O)CNC(=O)N1CCCC(C(F)(F)F)C1 (centres undefined),0.601
20,Cc1nnc(N2C[C@@H]3CCCO[C@@H]3[C@H](N3CCCC3=O)C2)s1,17.4
21,Cc1cccc(N(C)Cc2cc(=O)n3oc(C)cc3n2)c1,0.14
22,Cc1nn(C)c(C)c1C1CCCN1CC(=O)Nc1ccc(Cl)cn1 (centres undefined),-7.1

row,Structure (SMILES),cytotoxicity at 10 µM [%]
1,CNC(=O)c1cc2c(nc1N(C)C)CCN(c1ncccn1)CC2,-119
2,COC(=O)c1cccc(CNC(=O)CCC(F)(F)F)c1,11.6
3,COc1ccc(CCN2CCCC(n3cncn3)C2)cc1 (centres undefined),-6.2
4,Cc1ccc(CN2CC[C@H](c3nnc(-c4ccco4)o3)C2)cc1,-2.25
5,Cc1nc(CC(=O)N2CCCC2Cn2cccn2)cs1 (centres undefined),-11.2
6,NC(=O)C1(c2cnccn2)CCCN1Cc1ccc(Cl)c(F)c1 (centres undefined),-4
7,Cc1nn(C)c(Cl)c1C1CCCN1C(=O)c1ccc(O)nc1 (centres undefined),-11.2
8,CC(=O)N1CCc2[nH]cnc2C12CCN(C(=O)CCn1cccn1)CC2,5.71
9,Cc1ccccc1OCCN1CCn2c(C)nnc2C1,-2.78
10,COc1ccc(C2CCN(Cc3cscn3)CC2)cc1,-0.243
11,CCN1CCOCC12CCN(C(=O)C1CCCC1)CC2,-0.272
12,CCOc1ccnc(N2CCN(CCOC)CC2)n1,4.49
13,O=C(c1ccno1)N1CC[C@@H]2O[C@H](COCCN3CCCC3)CC[C@@H]21,-79.1
14,O=C(NCCNc1ncccn1)N1CCSCC1,-8.26
15,Cc1nc(C2CCCN(C(C)C)C2)sc1Br (centres undefined),-4.52
16,COCc1ncn2c1CN(C(=O)C1CC=CC1)CC2,-5.09
17,Cn1cccc1C(=O)NCc1cnc2n1CCN(C(N)=O)CC2,0.312
18,Cc1nc2scc(C)n2c1CNc1ccc(C(=O)O)cc1,7.05
19,CN(C)C(=O)N1CC(C(=O)NCC2CC2)C2(CCOCC2)C1 (centres undefined),-95.1
20,CCn1ncnc1CN1CCC(CNC(=O)c2cccc(C)n2)C1 (centres undefined),8.57
21,COCC(=O)NCC1Cn2nnc(-c3ccncc3)c2CO1 (centres undefined),8.22
22,Cc1nn(C)c(N(C)C)c1CNC1CCc2cc(F)ccc21 (centres undefined),-15.4

row,Structure (SMILES),cytotoxicity at 10 µM [%]
1,NCC1CCC(c2c(C(=O)NCCO)sc3ccccc23)CC1 (centres undefined),-11
2,OCCCNc1nc(O)c2c(n1)-c1ccccc1CC21CCCCC1,11.1
3,COC[C@@H]1CC[C@H]2[C@H](CCN2S(=O)(=O)c2ccc(OC)cc2)O1,0.796
4,COc1cc(C2CC(=O)Nc3c2nc2n3CCCC2)ccc1O (centres undefined),-4.27
5,COc1cc(-c2ccc(F)c3c2OC(CN)C3)cc(OC)c1OC (centres undefined),1.35
6,Cc1nn(C)c(C)c1S(=O)(=O)NCC1CCN(c2ccccn2)CC1,6.5
7,COc1cccc(NC(=O)c2cc3c([nH]c2=O)CCCC3=O)c1,-3.35
8,CCCNC(=O)C1CCCN(Cc2csc(C(C)(C)C)n2)C1 (centres undefined),-3.14
9,Cc1oncc1C(=O)NCc1ccnc(OCC(F)(F)F)c1,-3.39
10,Nc1nc(N2CCCC(COc3ccc(F)cc3)C2)c2nc[nH]c2n1 (centres undefined),2.11
11,Cc1n[nH]c(C)c1NC(=O)Nc1cccnc1N1CCCC1,-14
12,CCOc1cc(NC(=O)C2CC(=O)N(c3cccc(OC)c3)C2)ncn1 (centres undefined),-4.31
13,CN(C)C[C@@H]1CN(C2CCN(c3ccccc3Cl)CC2)C[C@@H]1CO,-10.1
14,Cc1ccc(-c2nnc(CCC(=O)NCc3cn(C)nc3C)o2)s1,-1.31
15,Cn1ccc(C(=O)N2CCCC2c2cc[nH]n2)n1 (centres undefined),-1.26
16,CC1COCCN1Cc1nc(-c2cccc(C(F)(F)F)c2)no1 (centres undefined),-13.9
17,CN(Cc1ccc(N(C)C)cc1)C(=O)CS(=O)(=O)c1ccc(Cl)cc1,22.2
18,CN(Cc1ccc2c(c1)OCCO2)c1ncc(S(N)(=O)=O)s1,0.482
19,CCOc1nnc(CN2CCN(CCOC)C(C)C2)s1 (centres undefined),-11.1
20,O=C(CCN1C(=O)CC2(CCCC2)C1=O)NCCc1nccs1,2.86
21,O=C(c1ccc[nH]1)N1C[C@H]2CN(Cc3cccc(F)c3)C(=O)[C@H]2C1,3.99
